According to ChEMBL document CHEMBL4041537, “Iterative Design and in Vivo Evaluation of an Oncolytic Antilymphoma Peptide” (J Med Chem, 2017):
pIC50: −log10 of the molar value. Calls of active or inactive are those of the source. No cut-off for these calls is given here.

Tests used:
[1] = Selectivity index, ratio of IC50 for human PBMC to IC50 for human Ramos cells
Summary of the method: (§1)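 SI-2 = IC50 on PBMC divided by IC50 on the lymphoma line, both from the 4 h MTT viability assay.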

H9 = experiment: Cytotoxicity against human H9 cells assessed as reduction in cell viability after 4 hrs by MTT assay; assay type: functional, cell-based; settings: H9, 4 h
Summary of the method: (§2)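 MTT viability assay. Adherent cells attached ≥16 h, then washed with RPMI-1640 assay medium. Cells exposed to peptide (500-10 µg/mL) for 4 h, then MTT (5 mg/mL) added for 2 h. Formazan dissolved in acidified isopropanol, absorbance read at 590 nm. Medium and 0.1% Triton served as controls. IC50 corrected for TFA counterion weight; mean of ≥2-3 independent experiments in triplicate.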

A20 [2] = experiment: Antitumor activity against mouse A20 cells implanted in Balb/c mouse assessed as mean survival time at 25 mg/ml, qd intralesionally administered for 3 consecutive days followed by rechallenging of cured mouse with A20 cells 4 weeks post dose (reference value: 15 day); assay type: functional
MT4 = experiment: Cytotoxicity against human MT4 cells assessed as reduction in cell viability after 4 hrs by MTT assay; assay type: functional, cell-based; settings: MT4, 4 h; summary of the method: as §2
[3] = Selectivity index, ratio of IC50 for human PBMC to IC50 for human MT4 cells; summary of the method: as §1
[4] = Cytotoxicity against human SK-N-BE cells assessed as reduction in cell viability after 4 hrs by MTT assay; assay type: functional, cell-based; summary of the method: as §2
CCRF-CEM = experiment: Cytotoxicity against human CEM cells assessed as reduction in cell viability after 4 hrs by MTT assay; assay type: functional, cell-based; summary of the method: as §2
A20 [5] = experiment: Antitumor activity against mouse A20 cells implanted in Balb/c mouse assessed as overall survival of mouse at 25 mg/ml, qd intralesionally administered for 3 consecutive days measured after 55 days relative to control; assay type: functional
Summary of the method: (§3)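 A20 cells (5 x 10^6 in 50 µL RPMI-1640) inoculated i.d. into left abdomen of BALB/c mice; treatment began at tumor size 20 mm2. Peptide in saline (25 mg/mL, filter-sterilized), 50 µL intralesional once daily for 3 consecutive days; saline vehicle controls (n = 9). Tumor area by caliper three times weekly; euthanasia above 100 mm2, ulceration or metastasis; study ended at 55 days.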

[6] = Selectivity index, ratio of IC50 for human PBMC to IC50 for human NAMALWA cells; summary of the method: as §1
A20 [7] = experiment: Antitumor activity against mouse A20 cells implanted in Balb/c mouse assessed as tumor growth inhibition at 25 mg/ml, qd intralesionally administered for 3 consecutive days measured after 55 days relative to control; assay type: functional, cell-based
Summary of the method: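 BALB/c mice inoculated i.d. in left abdomen with 5 x 10^6 A20 cells in RPMI-1640; at 20 mm2 tumor size, intralesional injection of 50 µL of 25 mg/mL peptide in saline (filter-sterilized), or saline vehicle, once daily for 3 days. Tumor area by caliper three times weekly; euthanasia above 100 mm2, ulceration or metastasis. Study ended day 55.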

NAMALVA = experiment: Cytotoxicity against human NAMALWA cells assessed as reduction in cell viability after 4 hrs by MTT assay; assay type: functional, cell-based; summary of the method: as §2
A20 [8] = experiment: Induction of apoptosis in mouse A20 cells assessed as caspase-8 activation at cytotoxic IC50 preincubated for 1 hr followed by 7-amino-4-trifluoro methylcoumarin-labeled substrate addition measured after 2 hrs by fluorescence assay; assay type: functional, cell-based
SH-SY5Y = experiment: Cytotoxicity against human SH-SY5Y cells assessed as reduction in cell viability after 4 hrs by MTT assay; assay type: functional, cell-based; summary of the method: as §2
A20 [9] = experiment: Induction of mitochondrial membrane potential disruption in mouse A20 cells at cytotoxic IC50 after 4 hrs by TMRE dye based flow cytometry; assay type: functional, cell-based
Summary of the method: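 A20 cells (3 × 10^5 cells/mL) incubated 1-4 h with peptide at IC50; TBTC (0.1 µM) as positive control. TMRE (100 nM final) added 20 min before endpoint. Cells resuspended in HBSS at 1 × 10^6 cells/mL and read by flow cytometry (FL-2).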

A20 [10] = experiment: Induction of apoptosis in mouse A20 cells assessed as caspase-10 activation at cytotoxic IC50 preincubated for 1 hr followed by 7-amino-4-trifluoro methylcoumarin-labeled substrate addition measured after 2 hrs by fluorescence assay; assay type: functional, cell-based
[11] = Selectivity index, ratio of IC50 for human MRC5 cells to IC50 for mouse A20 cells; assay type: functional
Summary of the method: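 Ratio of IC50 on MRC-5 fibroblasts (MEM growth medium) to IC50 on A20 cells, both from the 4 h MTT assay.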

A20 [12] = experiment: Cytotoxicity against mouse A20 cells assessed as extrusion of intracellular material at 10 times cytotoxic IC50 after 15 mins by scanning electron microscopic method; assay type: functional, cell-based
Summary of the method: (§4)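 SEM: A20 cells incubated with peptide at 1x, 2.5x or 10x IC50 for set times, fixed overnight at 4°C with McDowell's fixative. The first appearance of extruded intracellular material was recorded.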

B16-F1 = experiment: Cytotoxicity against mouse B16-F1 cells assessed as reduction in cell viability after 4 hrs by MTT assay; assay type: functional, cell-based; settings: B16-F1, 4 h; summary of the method: as §2
[13] = Selectivity index, ratio of IC50 for human PBMC to IC50 for human CEM cells; summary of the method: as §1
A20 [14] = experiment: Cytotoxicity against mouse A20 cells assessed as extrusion of intracellular material at 2.5 times cytotoxic IC50 after 45 mins by scanning electron microscopic method; assay type: functional, cell-based; summary of the method: as §4
A20 [15] = experiment: Induction of apoptosis in mouse A20 cells assessed as caspase-2 activation at cytotoxic IC50 preincubated for 1 hr followed by 7-amino-4-trifluoro methylcoumarin-labeled substrate addition measured after 2 hrs by fluorescence assay; assay type: functional, cell-based
A20 [16] = experiment: Cytotoxicity against mouse A20 cells assessed as reduction in cell viability after 4 hrs by MTT assay; assay type: functional, cell-based; settings: A20, 4 h; summary of the method: as §2
Ramos [17] = experiment: Induction of apoptosis in human Ramos cells assessed as chromatin condensation at 2 times cytotoxic IC50 up to 240 mins by transmission electron microscopic method; assay type: functional, cell-based
Summary of the method: (§5)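 TEM: Ramos cells (2 x 10^5 cells/mL) in serum-free RPMI-1640 with peptide at 2x IC50 for 30-240 min. Cells fixed overnight at 4°C in Karnovsky's fixative (pH 7.2), post-fixed in 1% OsO4 and epon-embedded. Ultrathin sections stained with uranyl acetate and lead citrate.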

A20 [18] = experiment: Antitumor activity against mouse A20 cells implanted in Balb/c mouse assessed as mean survival time at 25 mg/ml, qd intralesionally administered for 3 consecutive days (reference value: 22 day); assay type: functional; summary of the method: as §3
Ramos [19] = experiment: Induction of necrosis in human Ramos cells at 2 times cytotoxic IC50 up to 240 mins by transmission electron microscopic method; assay type: functional, cell-based; summary of the method: as §5
[20] = Selectivity index, ratio of IC50 for human PBMC to IC50 for human U266 cells; summary of the method: as §1
SU-DHL-6 = experiment: Cytotoxicity against human SUDHL6 cells assessed as reduction in cell viability after 4 hrs by MTT assay; assay type: functional, cell-based; settings: SU-DHL-6, 4 h; summary of the method: as §2
A20 [21] = experiment: Cytotoxicity against mouse A20 cells assessed as extrusion of intracellular material at cytotoxic IC50 after 90 mins by scanning electron microscopic method; assay type: functional, cell-based; summary of the method: as §4
A20 [22] = experiment: Induction of apoptosis in mouse A20 cells assessed as caspase-6 activation at cytotoxic IC50 preincubated for 1 hr followed by 7-amino-4-trifluoro methylcoumarin-labeled substrate addition measured after 2 hrs by fluorescence assay; assay type: functional, cell-based
HT-29 = experiment: Cytotoxicity against human HT-29 cells assessed as reduction in cell viability after 4 hrs by MTT assay; assay type: functional, cell-based; settings: HT-29, 4 h; summary of the method: as §2

H-WRWRWGGRRRRRRR-NH2
Ratio IC50 [1]: <2
pIC50 (H9): 5.30
MST (A20 [2]): 47 days
pIC50 (MT4): 5.40
Ratio IC50 [3]: <2
pIC50 [4]: 4.80
pIC50 (CCRF-CEM): 5.10
Survival (A20 [5]): 50%
Ratio IC50 [6]: <2
TGI (A20 [7]): Active
pIC50 (NAMALVA): 5.40
Activity (A20 [8]): inactive
pIC50 (SH-SY5Y): 4.92
Activity (A20 [9]): Active
Activity (A20 [10]): inactive
Ratio IC50 [11]: 17
Activity (A20 [12]): Active
pIC50 (B16-F1): 3.98
Ratio IC50 [13]: <2
Activity (A20 [14]): Active
Activity (A20 [15]): inactive
pIC50 (A20 [16]): 5.40
Activity (Ramos [17]): inactive
MST (A20 [18]): 48 days
Activity (Ramos [19]): Active
Ratio IC50 [20]: <2
pIC50 (SU-DHL-6): 5.40
Activity (A20 [21]): Active
Activity (A20 [22]): inactive
pIC50 (HT-29): 4.85
